Data taken from ChEMBL document CHEMBL4610085, “Boholamide A, an APD-Class, Hypoxia-Selective Cyclodepsipeptide” (J Nat Prod, 2020).
The source made the active and inactive calls. No cut-off for these calls is given here.

Columns and labels:
U-87 MG [1] = assay: Cytotoxicity against human U87MG cells assessed as reduction in cell viability after 48 hrs under normoxia condition by MTT assay; assay type: functional, cell-based, U-87MG ATCC
Method in brief: (§1)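 U87MG in DMEM with 10% FBS, 2 mM L-glutamine, penicillin/streptomycin; seeded 10,000 cells/well, 24 h at 37 °C, then exposed to compound at varying concentrations for 48 h at 37 °C either in a CO₂ incubator (normoxia) or a hypoxic chamber. MTT (0.5 mg/mL in PBS) added 2 h, DMSO solubilisation, absorbance 570 nm; IC50 by curve fitting; triplicate biological replicates.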

U-87 MG [2] = assay: Cytotoxicity against human U87MG cells assessed as reduction in cell viability after 48 hrs under hypoxia condition by MTT assay; assay type: functional, cell-based, U-87MG ATCC; method in brief: as §1
U-87 MG [3] = assay: Selectivity index, ratio of IC50 for cytotoxicity against human U87MG cells under normoxia condition to IC50 for cytotoxicity against human U87MG cells under hypoxia condition incubated for 48 hrs by MTT assay; assay type: functional, U-87MG ATCC
[4] = Induction of calcium influx in STOCK Tg(CalcaEGFP)FG104Gsat/Mmucd) mouse DRG neurons harboring CGRP-GFP assessed as increase in cytoplasmic Ca2+ at 500 nM after 7 secs by Alexa-Flour 647 Isolectin B4 staining based assay relative to control; assay type: functional, DRG neuron
Method in brief: (§2)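 Lumbar DRG L1–L6 from CGRP-GFP mice, dissociated with 0.25% trypsin for 20 min and triturated. Cultured ~16–24 h at 37 °C, 5% CO2, in MEM/10% FBS/HEPES/glucose, pH 7.4, then loaded with 4 μM Fura2-AM for 1 h. Ratio 340/380 nm excitation, 510 nm emission, recorded at room temperature during ~1 h pharmacology sequence. IB4 stain afterwards; cells classed by AITC, menthol, capsaicin, kM-RIIIJ, IB4 and CGRP-GFP.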

Cerebral cortex [5] = assay: Induction of cell death in mouse brain cortex assessed as increase in cell lysis at 1 uM after 5 secs by Alexa-Flour 647 Isolectin B4 staining based assay; assay type: functional, tissue-based
DRG neuron [6] = assay: Induction of calcium influx in STOCK Tg(CalcaEGFP)FG104Gsat/Mmucd) mouse DRG neurons harboring CGRP-GFP assessed as increase in cytoplasmic Ca2+ pulse at 10 nM after 15 secs by […]; assay type: functional, cell-based
Method in brief: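 DRG neurons from CGRP-GFP mice, Fura2-AM loaded, imaged as 340/380 nm ratio. Compound applied as a 15-second pulse, with concentrations down to ~10 nM tested. Neuron classes assigned by pharmacological markers and IB4/CGRP-GFP.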

DRG neuron [7] = assay: Irreversible induction of calcium influx in STOCK Tg(CalcaEGFP)FG104Gsat/Mmucd) mouse DRG neurons harboring CGRP-GFP assessed as increase in cytoplasmic Ca2+ pulse at 1 uM after 15 secs by […]; assay type: functional, cell-based; method in brief: as §2
DRG neuron [8] = assay: Induction of cell death in STOCK Tg(CalcaEGFP)FG104Gsat/Mmucd) mouse DRG neurons N15 cells harboring CGRP-GFP at 1 uM 7 secs by Alexa-Flour 647 Isolectin B4 staining based light micrographic method; assay type: functional; method in brief: as §2
[9] = Induction of calcium influx in STOCK Tg(CalcaEGFP)FG104Gsat/Mmucd) mouse DRG neurons harboring CGRP-GFP assessed as increase in cytoplasmic Ca2+ at 1 uM after 7 secs by Alexa-Flour 647 Isolectin B4 staining based assay relative to control; assay type: functional, DRG neuron; method in brief: as §2
Huh-7 = assay: Cytotoxicity against human HuH7 cells assessed as reduction in cell viability after 48 hrs by MTT assay; assay type: functional, cell-based; conditions: Huh-7, 48 h
Method in brief: (§3)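 Cells seeded at 10,000/well, left 24 h at 37 °C, then exposed to a range of concentrations for 48 h at 37 °C, either in a CO2 incubator (normoxia) or in a hypoxic chamber. MTT (0.5 mg/mL in PBS) was added for 2 h, DMSO was added, and absorbance was read at 570 nm. IC50 was fitted from the curves. Triplicate biological replicates.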

[10] = Toxicity in TuAB zebra fish embryo at 10 to 1000 nM dosed at 6 hpf and measured after 1 day postfertilization by bright field microscopic method; assay type: organism-based, Danio rerio; conditions: zebrafish, in vivo, 24 h, 1 µM
Method in brief: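 TuAB zebrafish embryos exposed to compound or DMSO vehicle from 6 hpf to 1 dpf at 28.5 °C, then assessed by bright-field stereomicroscope imaging.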

[11] = Induction of calcium influx in STOCK Tg(CalcaEGFP)FG104Gsat/Mmucd) mouse DRG neurons harboring CGRP-GFP assessed as increase in cytoplasmic Ca2+ in at 500 nM after 7 secs by Alexa-Flour 647 Isolectin B4 staining based assay relative to control; assay type: functional, DRG neuron; method in brief: as §2
A549 = assay: Cytotoxicity against human A549 cells assessed as reduction in cell viability after 48 hrs by MTT assay; assay type: functional, cell-based; conditions: A549, 48 h; method in brief: as §3
CHO = assay: Cytotoxicity against […] assessed as reduction in cell viability after 48 hrs by MTT assay; assay type: cell-based; conditions: Cricetulus griseus; method in brief: as §3
Cerebral cortex [12] = assay: Induction of cell death in mouse brain cortex assessed as increase in cytoplasmic Ca2+ accumulation at 1 uM by Alexa-Flour 647 Isolectin B4 staining based assay; assay type: functional, tissue-based
[13] = Cytotoxicity against human CH157 cells assessed as reduction in cell viability after 48 hrs by MTT assay; assay type: functional, cell-based

With `COc1cccc2c1C(=O)c1c(O)c3c(c(O)c1C2=O)C[C@@](O)(C(=O)CO)C[C@@H]3O[C@H]1C[C@H](N)[C@H](O)[C@H](C)O1` [DOXORUBICIN] the IC50 (U-87 MG [1]) was 0.45 µM, the IC50 (U-87 MG [2]) was 0.98 µM and the “Ratio IC50” value (U-87 MG [3]) was 0.45.
In the case of `C=C1/C=C/C(=O)NCC(=O)N[C@@H](C(C)C)C(=O)O[C@@H]([C@H](C)C[C@@H](C)CCC)[C@H](OC)C(=O)N1`, the Activity [4] is reported as 8%, the IC50 (U-87 MG [1]) is reported as 0.41 µM and the Activity (Cerebral cortex [5]) is reported as “Active”. For the same compound, the IC50 (U-87 MG [2]) was 0.12 µM, the Activity (DRG neuron [6]) was “Active” and the Activity (DRG neuron [7]) was “Active”. For the same compound, the Activity (DRG neuron [8]) was “Active”, the Activity [9] was 34% and the IC50 (Huh-7) was 0.19 µM. For the same compound, the Activity [10] was “Non-Toxic”, the Activity [11] was 61% and the IC50 (A549) was 0.39 µM. The IC50 (CHO) was 0.39 µM, the Activity (Cerebral cortex [12]) was “Active” and the “Ratio IC50” value (U-87 MG [3]) was 3.6. It also gave an IC50 [13] of 0.098 µM.
For `Cn1nnc2c(C(N)=O)ncn2c1=O` [TEMOZOLOMIDE], the IC50 (U-87 MG [1]) was 640 µM, the IC50 (U-87 MG [2]) was 1100 µM and the “Ratio IC50” value (U-87 MG [3]) was 0.6.
